In ChEMBL document CHEMBL1151833, “Cytotoxic oleanane triterpene saponins from Albizia chinensis” (J Nat Prod, 2009):

Tests used:
[1] = Toxicity in rabbit erythrocytes assessed as hemolytic activity; type: cell-based, Oryctolagus cuniculus, Erythrocyte
How it was run: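 Rabbit erythrocytes prepared by the Chinese Pharmacopoeia method. Compounds tested at 0.01, 0.05, 0.1, 0.5, 2.5, 10 and 100 µM using a procedure adapted from the literature. Result given as HC50.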

BGC-823 = assay: Cytotoxicity against human BGC823 cells after 96 hrs by MTT assay; type: functional, cell-based; conditions: BGC-823, 96 h
How it was run: (§1)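 Cells kept in RPMI 1640 with 10% FBS, penicillin and streptomycin, at 37 °C in 5% CO2. Seeded at 1.5 × 10^3 cells per well and left 24 h. Compounds added in DMSO, five concentrations over a final 0.01-10 […], each in three parallel wells, for 96 h. MTT (0.2%) added for 4 h, formazan dissolved in DMSO, read at 570 nm. IC50 taken from dose-response curves as 50% loss of optical density versus DMSO control.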

A2780 = assay: Cytotoxicity against human A2780 cells after 96 hrs by MTT assay; type: functional, cell-based; conditions: A2780, 96 h; how it was run: as §1
A549 = assay: Cytotoxicity against human A549 cells after 96 hrs by MTT assay; type: functional, cell-based; conditions: A549, 96 h; how it was run: as §1
HCT-8 = assay: Cytotoxicity against human HCT8 cells after 96 hrs by MTT assay; type: functional, cell-based; conditions: HCT-8, 96 h; how it was run: as §1
Bel-7402 = assay: Cytotoxicity against human Bel7402 cells after 96 hrs by MTT assay; type: functional, cell-based; conditions: Bel-7402, 96 h; how it was run: as §1

Row | Structure (SMILES) | HC50 [1] | IC50 (BGC-823) | IC50 (A2780) | IC50 (A549) | IC50 (HCT-8) | IC50 (Bel-7402)
1 | C=C[C@](C)(CC/C=C(\CO)C(=O)O[C@H]1[C@H](O[C@](C)(C=C)CC/C=C(\C)C(=O)O[C@H]2[C@H](O)[C@@H](O)[C@H](O[C@](C)(C=C)CC/C=C(\CO)C(=O)O[C@H]3C[C@]4(C(=O)O[C@@H]5O[C@H](CO)[C@@H](O)[C@H](O)[C@H]5O[C@@H]5O[C@@H](C)[C@H](O[C@@H]6O[C@@H](CO)[C@H](O)[C@H]6O)[C@@H](O[C@@H]6O[C@H](CO)[C@@H](O)[C@H](O)[C@H]6O)[C@H]5O)[C@H](O)C[C@]5(C)C(=CC[C@@H]6[C@@]7(C)CC[C@H](O[C@@H]8O[C@H](CO[C@@H]9O[C@H](C)[C@H](O)[C@H](O)[C@H]9O[C@@H]9OC[C@@H](O)[C@H](O)[C@H]9O)[C@@H](O)[C@H](O)[C@H]8O)C(C)(C)[C@@H]7CC[C@]65C)[C@@H]4CC3(C)C)O[C@@H]2C)O[C@H](C)[C@@H](O)[C@@H]1O)O[C@@H]1O[C@H](C)[C@@H](O)[C@H](O)[C@H]1O [ALBIZOSIDE A] | 400 nM | 1.6 µM | 1.3 µM | 1.9 µM | 5.6 µM | 2.6 µM
2 | C=C[C@](C)(CC/C=C(\CO)C(=O)O[C@H]1[C@H](O[C@](C)(C=C)CC/C=C(\C)C(=O)O[C@H]2[C@H](O)[C@@H](O)[C@H](O[C@](C)(C=C)CC/C=C(\CO)C(=O)O[C@H]3C[C@]4(C(=O)O[C@@H]5O[C@H](CO)[C@@H](O)[C@H](O)[C@H]5O[C@@H]5O[C@@H](C)[C@H](O[C@@H]6O[C@@H](CO)[C@H](O)[C@H]6O)[C@@H](O[C@@H]6O[C@H](CO)[C@@H](O)[C@H](O)[C@H]6O)[C@H]5O)[C@H](O)C[C@]5(C)C(=CC[C@@H]6[C@@]7(C)CC[C@H](O[C@@H]8O[C@H](CO[C@@H]9O[C@H](C)[C@H](O)[C@H](O)[C@H]9O[C@@H]9OC[C@@H](O)[C@H](O)[C@H]9O)[C@@H](O)[C@H](O)[C@H]8O[C@@H]8O[C@H](CO)[C@@H](O)[C@H](O)[C@H]8O)C(C)(C)[C@@H]7CC[C@]65C)[C@@H]4CC3(C)C)O[C@@H]2C)O[C@H](C)[C@@H](O)[C@@H]1O)O[C@@H]1O[C@H](C)[C@@H](O)[C@H](O)[C@H]1O [ALBIZOSIDE B] | 700 nM | 3.8 µM | 1.2 µM | 0.3 µM | 1.3 µM | 1.3 µM
3 | C=C[C@](C)(CC/C=C(\C)C(=O)O[C@H]1[C@H](O)[C@@H](O)[C@H](O[C@](C)(C=C)CC/C=C(\CO)C(=O)O[C@H]2C[C@]3(C(=O)O[C@@H]4O[C@H](CO)[C@@H](O)[C@H](O)[C@H]4O[C@@H]4O[C@@H](C)[C@H](O[C@@H]5O[C@@H](CO)[C@H](O)[C@H]5O)[C@@H](O[C@@H]5O[C@H](CO)[C@@H](O)[C@H](O)[C@H]5O)[C@H]4O)[C@H](O)C[C@]4(C)C(=CC[C@@H]5[C@@]6(C)CC[C@H](O[C@@H]7O[C@H](CO[C@@H]8OC[C@H](O)[C@H](O)[C@H]8O[C@@H]8OC[C@@H](O)[C@H](O)[C@H]8O)[C@@H](O)[C@H](O)[C@H]7O[C@@H]7O[C@H](CO)[C@@H](O)[C@H](O)[C@H]7O)C(C)(C)[C@@H]6CC[C@]54C)[C@@H]3CC2(C)C)O[C@@H]1C)O[C@@H]1O[C@H](C)[C@@H](O)[C@H](O)[C@H]1O [ALBIZOSIDE C] | 700 nM | 1.7 µM | 0.3 µM | 0.01 µM | 0.4 µM | 0.4 µM
4 | CC[C@@]1(O)C(=O)OCc2c1cc1n(c2=O)Cc2cc3ccccc3nc2-1 [CAMPTOTHECIN] | – | – | 0.3 µM | – | – | –
5 | C=C[C@](C)(CC/C=C(\CO)C(=O)O[C@H]1C[C@]2(C(=O)O[C@@H]3O[C@H](CO)[C@@H](O)[C@H](O)[C@H]3O[C@@H]3O[C@@H](C)[C@H](O[C@@H]4O[C@@H](CO)[C@H](O)[C@H]4O)[C@@H](O[C@@H]4O[C@H](CO)[C@@H](O)[C@H](O)[C@H]4O)[C@H]3O)[C@H](O)C[C@]3(C)C(=CC[C@@H]4[C@@]5(C)CC[C@H](O[C@@H]6O[C@H](CO[C@@H]7O[C@H](C)[C@H](O)[C@H](O)[C@H]7O[C@@H]7OC[C@@H](O)[C@H](O)[C@H]7O)[C@@H](O)[C@H](O)[C@H]6O)C(C)(C)[C@@H]5CC[C@]43C)[C@@H]2CC1(C)C)O[C@@H]1O[C@H](C)[C@@H](O)[C@H](O)[C@H]1O [PROSAPOGENIN 10] | 128000 nM | > 10 µM | > 10 µM | > 10 µM | > 10 µM | > 10 µM
